Data taken from ChEMBL document CHEMBL4680166, “Dual-functional conjugates improving cancer immunochemotherapy by inhibiting tubulin polymerization and indoleamine-2,3-dioxygenase” (Eur J Med Chem, 2020).
Activity calls are given as the source filed them. No cut-off for these calls is given here.

Columns and labels:
[1] = test system: HeLa; experiment: Inhibition of cell migration in human HeLa cells at 0.5 uM measured after 24 hrs by wound healing assay (reference value: 61%); assay type: functional
Summary of the method: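 Confluent HeLa monolayers were scratched with a pipette tip and washed with ice-cold PBS. Incubated 24 h at 37 °C in DMEM/10% FBS containing compound. Wounds were photographed at 0 and 24 h and migration distance measured manually.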

[2] = Toxicity in BALB/c nude mouse transfected with human HeLa cells assessed as heart damage at 30 mg/kg/day, iv for 21 days by H&E staining based immunohistochemistry; assay type: organism-based; conditions: in vivo, 504 h, time 21 day
Summary of the method: (§1)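 HeLa xenografts were grown s.c. in male BALB/c nude mice, which received i.v. tail-vein doses once daily for 21 days in Tween 80/saline vehicle, with saline controls. After 3 weeks the mice were sacrificed. Organs from one mouse per group were fixed in 4% paraformaldehyde, paraffin-embedded and sectioned. Sections were dewaxed, stained with Harris hematoxylin and eosin-phloxine, and examined microscopically for histopathologic changes.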

[3] = test system: HUVEC; experiment: Cytotoxicity against HUVEC cells assessed as inhibition of cell proliferation measured after 72 hrs by MTT assay; assay type: cell-based; conditions: Homo sapiens
Summary of the method: (§2)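 Cells (A549, PC-3, HeLa, HUVEC) grown in DMEM with 10% FBS at 37 °C, 5% CO₂. Seeded at 5 × 10⁴ cells/well and allowed 24 h to attach, then exposed 72 h to a concentration series from DMSO stocks. MTT was added for 4 h and formazan dissolved in DMSO, read at 490 nm. Survival taken relative to untreated control. IC50 by Bliss method, three repeats.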

[4] = Toxicity in BALB/c nude mouse transfected with human HeLa cells assessed as kidney damage at 30 mg/kg/day, iv for 21 days by H&E staining based immunohistochemistry; assay type: organism-based; conditions: in vivo, 504 h, time 21 day; summary of the method: as §1
[5] = Antitumor immunity against IFN-gamma stimulated human HeLa cells co-cultured with PHA-M-stimulated human PBMC cells assessed as induction of CD3+ T cell proliferation at 0.1 uM preincubated for 2 days measured after co-culturing with PBMC for 6 days by flow cytometry (reference value: 6 to 6.2%); assay type: functional; conditions: time 8 day
[6] = test system: HeLa; experiment: Antitumor activity against human HeLa cells xenografted in BALB/c mouse assessed as inhibition of tumor volume at 15 mg/kg/day, iv administered for 21 days by caliper analysis; assay type: functional; conditions: 504 h, time 21 day
Summary of the method: (§3)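 Male BALB/c nude mice, five weeks old, 18-22 g. Inoculated subcutaneously in the right armpit with 1 × 10⁷ HeLa cells/0.1 mL. At 120-150 mm³, randomized to four groups of five. Once-daily tail-vein injection for 21 days in Tween 80/physiological saline; controls received saline. Tumor volume measured every 2 days by caliper, V = AB²/2.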

[7] = test system: PC-3; experiment: Anticancer activity against human PC3 cells assessed as inhibition of cell proliferation measured after 72 hrs by MTT assay; assay type: functional, cell-based; conditions: PC-3, 72 h; summary of the method: as §2
[8] = Toxicity in BALB/c nude mouse transfected with human HeLa cells assessed as liver damage at 15 mg/kg/day, iv for 21 days by H&E staining based immunohistochemistry; assay type: organism-based; conditions: in vivo, 504 h, time 21 day
Summary of the method: (§4)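 After 3 weeks of daily iv dosing of HeLa-xenografted nude mice, organs were taken from one mouse per group. Fixed in 4% paraformaldehyde, paraffin-embedded and sectioned. Stained with Harris hematoxylin and eosin-phloxine, then examined microscopically for histopathology.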

[9] = Toxicity in BALB/c nude mouse transfected with human HeLa cells assessed as kidney damage at 15 mg/kg/day, iv for 21 days by H&E staining based immunohistochemistry; assay type: organism-based; conditions: in vivo, 504 h, time 21 day; summary of the method: as §4
[10] = test system: HeLa; experiment: Antitumor activity against human HeLa cells xenografted in iv dosed BALB/c mouse assessed as inhibition of tumor growth administered once daily for 21 days by caliper analysis; assay type: functional, organism-based; conditions: dose 15-30 mg/kg/day, time 21.0 day; summary of the method: as §3
[11] = test system: HeLa; experiment: Induction of apoptosis in human HeLa cells assessed as down regulation of Bcl-2 protein expression at 0.5 uM measured after 24 hrs by western blot analysis; assay type: functional, cell-based
Summary of the method: (§5)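 HeLa cells were treated 24 h at 37 °C and lysed in buffer containing PMSF. Protein quantified by BCA, equal amounts separated by SDS-PAGE and transferred to nitrocellulose. Blocked in 5% milk, primary antibodies overnight at 4 °C, peroxidase secondary 2 h at 25 °C. Detection by chemiluminescence, β-actin as loading control.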

[12] = Toxicity in BALB/c nude mouse transfected with human HeLa cells assessed as lung damage at 15 mg/kg/day, iv for 21 days by H&E staining based immunohistochemistry; assay type: organism-based; conditions: in vivo, 504 h, time 21 day; summary of the method: as §4
[13] = test system: HeLa; experiment: Induction of apoptosis in human HeLa cells assessed as cell membrane integrity loss, chromatin condensation and apoptotic body formation by measuring strengthened orange fluorescence intensity at 0.5 uM measured after 24 hrs by AO/EB dual staining based fluorescence microscopy; assay type: functional
[14] = Toxicity in BALB/c nude mouse transfected with human HeLa cells assessed as liver damage at 30 mg/kg/day, iv for 21 days by H&E staining based immunohistochemistry; assay type: organism-based; conditions: in vivo, 504 h, time 21 day; summary of the method: as §1
[15] = Toxicity in BALB/c nude mouse transfected with human HeLa cells assessed as body weight changes at 30 mg/kg/day, iv for 21 days; assay type: organism-based; conditions: in vivo, 504 h, time 21 day
Summary of the method: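 Five-week-old male BALB/c nude mice (18-22 g) were inoculated s.c. in the right armpit with HeLa cells (1 × 10⁷ cells/0.1 mL/mouse). At a tumour volume of 120-150 mm³, mice were randomised, five per group. Dosing was i.v. via the tail vein once daily for 21 days, in Tween 80/physiological saline; controls got an equal volume of saline. Body weight was recorded every 2 days.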

[16] = test system: HeLa; experiment: Induction of apoptosis in human HeLa cells assessed as upregulation of Bax protein expression at 0.5 uM measured after 24 hrs by western blot analysis; assay type: functional, cell-based; summary of the method: as §5
[17] = test system: HeLa; experiment: Induction of apoptosis in human HeLa cells assessed as mitochondrial membrane potential dissipation at 0.5 uM incubated for 24 hrs by JC-1 staining based flow cytometry (reference value: 6.6%); assay type: functional
[18] = Toxicity in BALB/c nude mouse transfected with human HeLa cells assessed as heart damage at 15 mg/kg/day, iv for 21 days by H&E staining based immunohistochemistry; assay type: organism-based; conditions: in vivo, 504 h, time 21 day; summary of the method: as §4
[19] = test system: HeLa; experiment: Induction of apoptosis in human HeLa cells assessed as upregulation of caspase-3 protein expression at 0.5 uM measured after 24 hrs by western blot analysis; assay type: functional, cell-based; summary of the method: as §5
[20] = test system: HeLa; experiment: Anticancer activity against human HeLa cells assessed as inhibition of cell proliferation measured after 72 hrs by MTT assay; assay type: functional, cell-based; summary of the method: as §2

- IC50 [7]: 460 nM
- IC50 [20]: 70 nM
SMILES: COc1ccc(/C=C\c2cc(OC)c(OC)c(OC)c2)cc1OC(=O)c1cccc(Cn2cc(CCOC(=O)[C@H](N)Cc3cn(C)c4ccccc34)nn2)c1
- inhibition at 0.5 µM [1]: 88%
- Activity [2]: Non-Toxic
- IC50 [3]: 1520 nM
- Activity [4]: Non-Toxic
- Activity [5]: 40.3%
- inhibition in vivo at 15 mg/kg/day [6]: 50.7%
- Activity [8]: Non-Toxic
- Activity [9]: Non-Toxic
- Activity [10]: Dose-dependent effect
- Activity [11]: Active
- Activity [12]: Non-Toxic
- Activity [13]: Active
- Activity [14]: Non-Toxic
- Activity [15]: Non-Toxic
- Activity [16]: Active
- Activity [17]: 68.8%
- Activity [18]: Non-Toxic
- Activity [19]: Active
